The species entered for test [1] is Rattus norvegicus. The experiment in a line: Complete remission of DMBA-induced hormone-dependent mammary carcinoma tumors in rats at 4 mg. Type of test: functional. A digest of the protocol:
(§1)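 Female SD rats bearing DMBA-induced, hormone-dependent mammary adenocarcinoma, with at least one tumor >140 mm², were grouped in tens. Dosing was sc per kg body weight: a single dose daily Monday–Thursday and a double dose Friday. Ovariectomy served as the comparison arm. Complete remission was defined as a tumor no longer palpable. Body weight and tumor area changes were also recorded.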

The species entered for test [2] is Rattus norvegicus. The test can be described thus: Partial remission of DMBA-induced hormone-dependent mammary carcinoma tumors in rats at 2 mg. In kind it is functional. A digest of the protocol:
(§2)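 DMBA-induced, hormone-dependent mammary adenocarcinoma in SD rats. Rats bearing at least one tumor >140 mm² were placed in groups of ten. Compound was given sc as a single dose (mg/kg) daily Monday–Thursday and a double dose on Friday. Tumors were counted at the start and as new tumors; responses were scored as complete remission (not palpable), partial remission (≥50% reduction), no change or progression. Tumor area and body weight were recorded as % change.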

The species entered for test [3] is Rattus norvegicus. The test can be described thus: Percent change in body weight DMBA-induced hormone-dependent mammary carcinoma tumors in rats at 4 mg for 7 days. In kind it is functional.
For test [4], the species on record is Rattus norvegicus. The test can be described thus: Percent change in DMBA-induced hormone-dependent mammary carcinoma tumor area at 4 mg after 28 days. Type of test: functional. The essentials: as §2
For test [5], the species on record is Rattus norvegicus. The experiment in a line: Percent unchanged tumor size of DMBA-induced hormone-dependent mammary carcinoma tumors in rats at 4 mg. Type of test: functional.
Test [6] relates to MCF7. The test can be described thus: Inhibition of estrogen receptor positive MCF-7 cell proliferation as cell number after 10 days at 10e-7 M with 10e-7 M 17-beta-estradiol. Type of test: functional, Homo sapiens. The essentials:
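MCF-7 cells were grown in McCoy's 5a medium with fetal bovine serum stripped by DCC (0.5 h, 45 °C). Compounds were dissolved in ethanol (final ≤0.5%) and diluted in complete medium. Cells were seeded at 5×10^4 cells/plate. On day 10, three replicate plates per group were counted by Coulter counter, three counts per plate. Percent T/C = test/control. In a retest, compounds were given at 10^-7 M with 17β-estradiol at 10^-7 or 10^-8 M.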

The species entered for test [7] is Rattus norvegicus. The experiment in a line: Percent change in DMBA-induced hormone-dependent mammary carcinoma tumor area at 1 mg after 28 days. In kind it is functional. A digest of the protocol: as §2
The species entered for test [8] is Mus musculus. The test can be described thus: Vaginal cornification test in mice at 25 ug; predominant cellular component leucocytes (diestrus). In kind it is functional, organism-based.
For test [9], the species on record is Mus musculus. The test can be described thus: Predominant components of vaginal smear at a compound concentration of 500 ug was determined using vaginal cornification test; leucocytes (</= 50%), nucleated and cornified, nucleated cellscharacteristic of antiestrogens. Type of test: functional, organism-based.
Test [10] deals with T1, Estrogen receptor (Mus musculus) (UniProt O08537+P19785). The experiment in a line: Antiestrogenic activity in uterotrophic test in mice at 2.5 ug (experiment 1). Type of test: functional. The essentials: (§3)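 Immature female NMRI mice, 20 days old (14.5 ± 1.2 g), randomly grouped 10 per group. Each received a daily sc injection for 3 days of 0.1 mL olive oil solution containing test compound, together with estrone to stimulate uterine growth. Uteri were removed 24 h after the last injection and weighed. Results are reported as % inhibition of the estrone-stimulated uterine weight gain, mean ± SD.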
T1 sequence (O08537 whole entry, looked up): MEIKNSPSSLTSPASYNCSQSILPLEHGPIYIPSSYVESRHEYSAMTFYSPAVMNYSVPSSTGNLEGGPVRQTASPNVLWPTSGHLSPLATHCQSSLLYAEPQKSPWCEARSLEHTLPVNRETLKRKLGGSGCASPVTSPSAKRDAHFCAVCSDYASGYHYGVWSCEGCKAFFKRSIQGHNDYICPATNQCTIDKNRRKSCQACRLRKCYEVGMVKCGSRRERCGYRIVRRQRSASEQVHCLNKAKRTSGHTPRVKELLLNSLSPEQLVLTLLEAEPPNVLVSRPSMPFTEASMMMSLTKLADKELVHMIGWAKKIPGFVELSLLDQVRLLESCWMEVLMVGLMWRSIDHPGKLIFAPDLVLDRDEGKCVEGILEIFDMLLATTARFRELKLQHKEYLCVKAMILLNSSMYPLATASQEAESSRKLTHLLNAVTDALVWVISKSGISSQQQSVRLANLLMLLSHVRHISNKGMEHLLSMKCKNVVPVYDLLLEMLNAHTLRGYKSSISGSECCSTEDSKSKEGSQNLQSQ
T1 sequence (P19785 whole entry, looked up): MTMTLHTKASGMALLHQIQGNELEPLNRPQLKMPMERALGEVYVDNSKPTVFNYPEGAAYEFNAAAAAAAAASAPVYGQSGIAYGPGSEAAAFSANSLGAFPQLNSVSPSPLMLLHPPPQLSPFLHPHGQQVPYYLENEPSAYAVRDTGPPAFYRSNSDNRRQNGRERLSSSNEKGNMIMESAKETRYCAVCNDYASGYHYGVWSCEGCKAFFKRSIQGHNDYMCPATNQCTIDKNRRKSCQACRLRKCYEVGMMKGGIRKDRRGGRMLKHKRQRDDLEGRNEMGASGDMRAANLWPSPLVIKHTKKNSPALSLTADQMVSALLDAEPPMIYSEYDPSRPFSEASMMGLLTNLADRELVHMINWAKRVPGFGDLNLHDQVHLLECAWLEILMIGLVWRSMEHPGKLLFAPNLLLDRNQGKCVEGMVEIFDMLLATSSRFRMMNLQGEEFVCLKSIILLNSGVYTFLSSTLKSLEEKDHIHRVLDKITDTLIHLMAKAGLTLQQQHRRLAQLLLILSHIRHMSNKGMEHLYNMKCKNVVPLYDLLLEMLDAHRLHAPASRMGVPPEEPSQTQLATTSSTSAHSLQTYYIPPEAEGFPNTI

For test [11], the target named is T1, Estrogen receptor (Mus musculus). The test can be described thus: Antiestrogenic activity in uterotrophic test in mice at 0 ug (experiment 2). Type of test: functional. A digest of the protocol:
as §3

For test [12] the target is unchanged. The experiment in a line: Estrogenic activity in uterotrophic test in mice at 0.8 ug (experiment 1). In kind it is functional. A digest of the protocol: (§4)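 Uterine growth stimulation in immature female NMRI mice, 20 days old (14.5 ± 1.2 g), 10 per group. Test compound in 0.1 mL olive oil was given sc daily for 3 days. Uteri were excised 24 h after the final injection and weighed. Effect is reported as mean ± SD.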

Test [13] shares this target. The test can be described thus: Estrogenic activity in uterotrophic test in mice at 80 ug (experiment 2). Type of test: functional. The essentials:
(§5)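 Immature (20-day-old) female NMRI mice, 14.5 ± 1.2 g, randomized into groups of 10. Given the test compound sc daily for 3 days in 0.1 mL olive oil. Uteri removed 24 h after the last injection; uterine weight taken as the read-out, means ± SD. Dose in μg.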

For test [14], the species on record is Rattus norvegicus. The test can be described thus: Percent change in body weight DMBA-induced hormone-dependent mammary carcinoma tumors in rats at 2 mg for 7 days. Type of test: functional. A digest of the protocol: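 Sprague-Dawley rats with DMBA-induced, hormone-dependent mammary adenocarcinoma; animals with at least one tumor over 140 mm² were grouped in tens. Dosed subcutaneously in mg/kg body weight: a single daily dose Monday to Thursday, doubled on Friday. Percent change in body weight was recorded over the test alongside tumor area and remission counts, with untreated controls.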

Test [15] concerns the target T1, Estrogen receptor (Mus musculus). The experiment in a line: Inhibitory activity in mouse uterine weight test at 50 ug (experiment 2). In kind it is functional. A digest of the protocol:
(§6)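 Antiuterotrophic (Dorfman) assay in immature 20-day-old female NMRI mice, groups of 10. Uterine growth was stimulated with estrone (0.1 μg) and the test compound was given alongside it, sc daily for 3 days in 0.1 mL olive oil. Uteri were taken 24 h after the last dose. Uterine weight is reported as means ± SD and inhibition as % of the estrone-stimulated response.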

Test [16] has the same target. The test can be described thus: Antiestrogenic activity in uterotrophic test in mice at 2.5 ug (experiment 1).
The species entered for test [17] is Rattus norvegicus. The experiment in a line: Complete remission of DMBA-induced hormone-dependent mammary carcinoma tumors in rats at 4.5 mg. In kind it is functional. The essentials:
as §1

The species named for test [18] is Rattus norvegicus. The experiment in a line: Complete remission of DMBA-induced hormone-dependent mammary carcinoma tumors in rats at 9 mg. Type of test: functional. A digest of the protocol:
as §1

For test [19], the species on record is Rattus norvegicus. The experiment in a line: Number of DMBA-induced hormone-dependent mammary carcinoma tumors in ovariectomised rats. In kind it is functional. The essentials: (§7)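 DMBA-induced, hormone-dependent mammary adenocarcinoma in SD rats, with ovariectomy as the treatment. Rats bearing at least one tumor >140 mm² were placed in groups of ten. Tumors were counted at the start and as new tumors. Responses were scored as complete remission, partial remission (≥50% size reduction), no change or progression, with % change in tumor area and body weight.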

The species named for test [20] is Rattus norvegicus. The test can be described thus: Final number of DMBA-induced hormone-dependent mammary carcinoma tumors in rats at 9 mg. Type of test: functional. A digest of the protocol: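 Sprague-Dawley rats carrying DMBA-induced, hormone-dependent mammary adenocarcinoma, at least one tumor >140 mm², were placed in groups of ten. Compounds were given sc, with doses in mg/kg: a single daily dose Monday to Thursday and a double dose on Friday. Ovariectomy served as a comparator group. New tumors arising during the test were counted.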

For test [21], the species on record is Rattus norvegicus. The experiment in a line: Complete remission of DMBA-induced hormone-dependent mammary carcinoma tumors in rats at 2.25 mg. In kind it is functional. A digest of the protocol: as §1
The species named for test [22] is Rattus norvegicus. The experiment in a line: Partial remission of DMBA-induced hormone-dependent mammary carcinoma tumors in rats at 4.5 mg. In kind it is functional. A digest of the protocol:
as §2

The species entered for test [23] is Rattus norvegicus. The test can be described thus: Percent unchanged tumor size of DMBA-induced hormone-dependent mammary carcinoma tumors in rats at 4.5 mg. Type of test: functional.
The species entered for test [24] is Rattus norvegicus. The test can be described thus: Percent unchanged tumor size of DMBA-induced hormone-dependent mammary carcinoma tumors in ovarectiemised rats. Type of test: functional. A digest of the protocol:
as §7

The target of test [25] is T1, Estrogen receptor (Mus musculus). The test can be described thus: Estrogenic activity in uterotrophic test in mice at 3 ug. In kind it is functional. A digest of the protocol: as §4
Test [26] shares this target. The experiment in a line: Estrogenic activity in uterotrophic test in mice at 0 ug. In kind it is functional. A digest of the protocol: as §4
For test [27] the target is unchanged. The test can be described thus: Estrogenic activity in uterotrophic test in mice at 900 ug. In kind it is functional. The essentials: as §5
For test [28], the species on record is Rattus norvegicus. The experiment in a line: Percent change in body weight DMBA-induced hormone-dependent mammary carcinoma tumors in rats at 2.25 mg for 7 days. In kind it is functional.
Test [29] is filed under the species Rattus norvegicus. The test can be described thus: Percent change in body weight DMBA-induced hormone-dependent mammary carcinoma tumors in ovariectomised rats after 7 days. Type of test: functional. The essentials: as §7
Test [30] deals with T1, Estrogen receptor (Mus musculus). The experiment in a line: Inhibitory activity in mouse uterine weight test at 0.1 ug. In kind it is functional. The essentials: as §6
The target is the same in test [31]. The test can be described thus: Inhibitory activity in mouse uterine weight test at 50 ug. In kind it is functional. The essentials: as §6

Active and inactive are the calls of the source.

With `CCC(c1cccc(O)c1)C(CC)c1cccc(O)c1` (stereo in doubt; 20), the Tumors was 46% in test [1], 30% in test [2] and 19% in test [5]. Besides, the Change in test [3] is recorded as -5.3%; in test [4] it was -75%; in test [7], 47%; in test [14], -1.5%. The same molecule yielded a Cell number in test [6] of 5600. In addition, the outcome in test [8] was inactive. Further, the Activity entry in test [9] is “Weak activity”. The Effect in [10] is 29.5; in [11], 10; in [12], 11.8; in test [13] it was 30.5. Further, the inhibition (commonly the relative decrease from the control value, in per cent) in [15] is 47%. Besides, the % inhibition (as a rule, the relative decrease from the control value, in per cent) in test [16] is 27%.
Turning to `CCCC(c1cccc(O)c1)C(CCC)c1cccc(O)c1` (stereo unspecified), the Tumors in test [17] is recorded as 23%; in test [18], 52%; in test [21], 25%; in [22], 14%; in [23], 27%; in test [24], 0%. In addition, the values for the No. of tumors in [19] and in [20] were 2 and 1, respectively. Also, the values for the Effect in [25], in test [26] and in test [27] were 13.6, 11.4 and 28.7, respectively. In addition, the Change was 0.4% in test [28] and 3.6% in test [29]. The figures for the inhibition in test [30] and in [31] were 5% and 43%, respectively.

The record behind these values is ChEMBL document CHEMBL1121898, “Potential antiestrogens. Synthesis and evaluation of mammary tumor inhibiting activity of 1,2-dialkyl-1,2-bis(3'-hydroxyphenyl)ethanes” (1981).
